# According to ChEMBL document CHEMBL1250458, “Targeting the ICB2 site of the topoisomerase IIalpha promoter with a formamido-pyrrole-imidazole-pyrrole H-pin polyamide” (Bioorg Med Chem, 2010):
# Active and inactive are the calls of the source. No cut-off for these calls is given here.
# Tests used:
# Nucleic Acid [1] = assay: Binding affinity to ICB2 site of topoisomerase 2alpha non-cognate AAATTT assessed as change in melting temperature at 3 uM by thermal denaturation; type: nucleic-acid assay
# In short: (§1)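 Thermal melting by UV spectrophotometry: DNA hairpin 1 µM with compound 3 µM in PO40 buffer (10 mM phosphate, 12.5 mM Na+, 1 mM EDTA, pH 6.2). ΔTm taken as the difference in Tm between ligand-bound and free DNA.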
# Nucleic Acid [2] = assay: Binding affinity to biotin labeled ICB2 site of topoisomerase 2alpha non-cognate AAATTT by surface plasmon resonance assay; type: nucleic-acid assay
# In short: (§2)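 SPR at 25 °C with biotinylated DNA hairpins immobilized on a chip, in cacodylic acid buffer pH 6.25 with 0.1 M NaCl. Compound injected at a range of concentrations (up to 4 µM) at 25 µL/min with 400 s dissociation; surface regenerated with glycine pH 2.5. Keq derived from steady-state fits.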
# Nucleic Acid [3] = assay: Inhibition of nuclear factor Y binding to ICB2 site of topoisomerase 2alpha cognate sequence TACGAT in mouse NIH/3T3 cells at > 3 uM preincubated for 1 hr by electrophoretic mobility shift assay; type: cell-based; conditions: NIH3T3
# Nucleic Acid [4] = assay: Inhibition of nuclear factor Y binding to ICB2 site of topoisomerase 2alpha cognate sequence TACGAT in mouse NIH/3T3 cells at > 3 uM treated after addition of probe by electrophoretic mobility shift assay; type: cell-based; conditions: NIH3T3
# L1210 = assay: Cytotoxicity against mouse L1210 cells after 72 hrs by MTT assay; type: cell-based; conditions: L1210, 72 h
# In short: (§3)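 Cells exposed to a compound concentration gradient for 72 h, then MTT added and developed 4 h. Absorbance read; IC50 taken as the concentration giving 50% growth inhibition versus untreated control.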
# Nucleic Acid [5] = assay: Binding affinity to ICB2 site of topoisomerase 2alpha cognate sequence ATCGAT at 2 uM after 30 mins by DNase I footprinting assay; type: nucleic-acid assay
# In short: (§4)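 DNase I footprinting on a PCR-made radiolabeled 131-bp fragment. The fragment was incubated 30 min at room temperature with drug in TN buffer (10 mM Tris, 10 mM NaCl, pH 7). It was then cleaved 3 min with 0.02 U DNase I in buffer containing Mg2+/Mn2+ (pH 8.0) and stopped on dry ice. Products were resolved on a denaturing 10% polyacrylamide urea gel.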
# Nucleic Acid [6] = assay: Binding affinity to ICB2 site of topoisomerase 2alpha cognate sequence ATCGAT by isothermal titration microcalorimetry; type: nucleic-acid assay
# In short: (§5)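 ITC at 25 °C in PO45 buffer. Compound (100 µM) titrated into 2 µM DNA as 50 injections every 240 s after a 300 s delay. A linear fit was subtracted from the integrated heats to remove non-specific heat, giving ΔH.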
# NIH3T3 = assay: Inhibition of topoisomerase 2alpha expression in mouse NIH/3T3 cells up to 80 uM after 4 to 24 hrs by Western blotting; type: functional, cell-based
# In short: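 NIH 3T3 cells held at confluence for 96 h, then treated with compound (40 and 80 µM) for 6 and 24 h. Nuclear extract (50 µg) immunoblotted with polyclonal topoIIα antibody (1:1000), detected by ECL. Lamin A/C used as loading control.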
# Nucleic Acid [7] = assay: Binding affinity to ICB2 site of topoisomerase 2alpha cognate sequence ATCGAT at 1 uM after 30 mins by DNase I footprinting assay; type: nucleic-acid assay; in short: as §4
# Nucleic Acid [8] = assay: Binding affinity to ICB2 site of topoisomerase 2alpha non-cognate AAATTT by isothermal titration microcalorimetry; type: nucleic-acid assay; in short: as §5
# Nucleic Acid [9] = assay: Binding affinity to biotinylated ICB2 site of topoisomerase 2alpha cognate sequence ATCGAT by surface plasmon resonance assay; type: nucleic-acid assay; in short: as §2
# Nucleic Acid [10] = assay: Binding affinity to ICB2 site of topoisomerase 2alpha cognate sequence TACGAT by circular dichroism spectra analysis; type: nucleic-acid assay
# In short: (§6)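 CD spectra recorded in a 1 mm cuvette with 2.4 nm bandpass, integration time set as a function of PMT high volts. PO45 buffer (10 mM phosphate, 50 mM Na+, 1 mM EDTA, pH 6.2); run in duplicate.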
# Nucleic Acid [11] = assay: Binding affinity to ICB2 site of topoisomerase 2alpha cognate sequence ATCGAT assessed as change in melting temperature at 3 uM by thermal denaturation; type: nucleic-acid assay; in short: as §1
# Nucleic Acid [12] = assay: Binding affinity to ICB2 site of topoisomerase 2alpha cognate sequence TACGAT assessed as change in melting temperature at 3 uM by thermal denaturation; type: nucleic-acid assay; in short: as §1
# Nucleic Acid [13] = assay: Binding affinity to ICB2 site of topoisomerase 2alpha cognate sequence ATCGAT at 6 molar equivalent concentration by circular dichroism spectra analysis; type: nucleic-acid assay; in short: as §6
# B16 = assay: Cytotoxicity against mouse B16 cells after 72 hrs by MTT assay; type: cell-based; conditions: B16, 72 h; in short: as §3
# Nucleic Acid [14] = assay: Binding affinity to ICB2 site of topoisomerase 2alpha cognate sequence TACGAT by isothermal titration microcalorimetry; type: nucleic-acid assay; in short: as §5
Structure (SMILES),ΔTm (Nucleic Acid [1]),Ke (Nucleic Acid [2]),Activity (Nucleic Acid [3]),Activity (Nucleic Acid [4]),IC50 (L1210),Activity (Nucleic Acid [5]),Activity (Nucleic Acid [6]),Activity (NIH3T3),Activity (Nucleic Acid [7]),Activity (Nucleic Acid [8]),Ke (Nucleic Acid [9]),Activity (Nucleic Acid [10]),ΔTm (Nucleic Acid [11]),ΔTm (Nucleic Acid [12]),Activity (Nucleic Acid [13]),IC50 (B16),Activity (Nucleic Acid [14])
CN(C)CCCNC(=O)c1cc(NC(=O)c2nc(NC(=O)c3cc(NC=O)cn3CCOCCOCCn3cc(NC=O)cc3C(=O)Nc3cn(C)c(C(=O)Nc4cc(C(=O)NCCCN(C)C)n(C)c4)n3)cn2C)cn1C,4 °C,inactive,Active,Active,> 100 µM,Active,Active,inactive,Active,inactive,5 ×10⁵ /M,Active,6 °C,3 °C,Active,> 100 µM,Active
CN(C)CCCNC(=O)c1cc(NC(=O)c2nc(NC(=O)c3cc(NC=O)cn3C)cn2C)cn1C,,,,,,Active,,,inactive,,,,,,,,
